Reference: ChEMBL document CHEMBL1147788, “Design, synthesis, and preliminary biological evaluation of 2,3-dihydro-3-hydroxymethyl-1,4-benzoxazine derivatives” (2006)
Activity calls are given as the source filed them. The calls are words filed in the database; no cut-off is given here.

Legend:
A549 [1] = test: Antiproliferative activity against human A549 cell line by MTT assay; type: functional, cell-based
How it was run: (§1)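 A549 cells grown in medium with or without compound at 50–400 µM for 24 and 48 h; viability read by MTT assay and expressed as percent of vehicle (DMSO) control. Means ± SE of three independent experiments; significance tested against control.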

HUVEC [2] = test: Induction of HUVEC cell line apoptosis at 25 uM; type: functional, cell-based; settings: Homo sapiens
How it was run: (§2)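 HUVECs in MCDB131 with 10% fetal calf serum and […] bFGF, passages 10–20. Apoptosis induced by growth-factor deprivation. Cells cultured with or without compound at 25–200 µM for 24 and 48 h. Means ± SE of three independent experiments versus control.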

HUVEC [3] = test: Induction of HUVEC cell line apoptosis at 50 uM; type: functional, cell-based; settings: Homo sapiens; how it was run: as §2
HUVEC [4] = test: Induction of HUVEC cell line apoptosis at 100 uM; type: functional, cell-based; settings: Homo sapiens; how it was run: as §2
HUVEC [5] = test: Induction of HUVEC cell line apoptosis at 200 uM; type: functional, cell-based; settings: Homo sapiens; how it was run: as §2
HUVEC [6] = test: Inhibition of HUVEC cell line apoptosis at 50 uM; type: functional, cell-based; settings: Homo sapiens; how it was run: as §2
HUVEC [7] = test: Inhibition of HUVEC cell line apoptosis at 100 uM; type: functional, cell-based; settings: Homo sapiens; how it was run: as §2
HUVEC [8] = test: Inhibition of HUVEC cell line apoptosis at 200 uM; type: functional, cell-based; settings: Homo sapiens; how it was run: as §2
A549 [9] = test: Decrease in viability of human A549 cell line at 200 uM after 24 hrs relative to control by MTT assay; type: functional, cell-based; how it was run: as §1
A549 [10] = test: Antiproliferative activity against human A549 cell line at 400 uM after 24 hrs by MTT assay; type: functional, cell-based; how it was run: as §1
A549 [11] = test: Decrease in viability of human A549 cell line at 200 uM after 48 hrs relative to control by MTT assay; type: functional; how it was run: as §1
A549 [12] = test: Antiproliferative activity against human A549 cell line at 400 uM after 48 hrs by MTT assay; type: functional, cell-based; how it was run: as §1
A549 [13] = test: Decrease in viability of human A549 cell line at 50 uM after 48 hrs relative to control by MTT assay; type: functional, cell-based; how it was run: as §1
A549 [14] = test: Antiproliferative activity against human A549 cell line at 200 uM after 48 hrs by MTT assay; type: functional, cell-based; how it was run: as §1
A549 [15] = test: Decrease in viability of human A549 cell line at 400 uM after 24 hrs relative to control by MTT assay; type: functional; how it was run: as §1
A549 [16] = test: Decrease in viability of human A549 cell line at 400 uM after 48 hrs relative to control by MTT assay; type: functional; how it was run: as §1

## OCC1COc2c(Cl)cccc2N1 (stereo unspecified)
A549 [1]
  Activity: inactive
HUVEC [2]
  Activity: Active
HUVEC [3]
  Activity: Active
HUVEC [4]
  Activity: Active
HUVEC [5]
  Activity: Active

## Nc1ccc2c(c1)NC(CO)CO2 (stereo unspecified)
A549 [1]
  Activity: inactive
HUVEC [6]
  Activity: Active
HUVEC [7]
  Activity: Active
HUVEC [8]
  Activity: Active

## OCC1COc2c(Cl)cc(Cl)cc2N1 (stereo unspecified)
A549 [9]
  Activity: Active
A549 [10]
  Activity: Active
A549 [11]
  Activity: Active
A549 [12]
  Activity: Active
A549 [13]
  Activity: Active
HUVEC [2]
  Activity: Active
HUVEC [3]
  Activity: Active
HUVEC [4]
  Activity: Active
HUVEC [5]
  Activity: Active

## Cc1ccc2c(c1)NC(CO)CO2 (stereo unspecified)
A549 [1]
  Activity: inactive
HUVEC [2]
  Activity: Active
HUVEC [3]
  Activity: Active
HUVEC [4]
  Activity: Active
HUVEC [5]
  Activity: Active

## OCC1COc2ccccc2N1 (stereo unspecified)
A549 [1]
  Activity: inactive
HUVEC [2]
  Activity: Active
HUVEC [3]
  Activity: Active
HUVEC [4]
  Activity: Active
HUVEC [5]
  Activity: Active

## OCC1COc2ccc(Cl)cc2N1 (stereo unspecified)
A549 [14]
  Activity: Active
A549 [12]
  Activity: Active
HUVEC [2]
  Activity: Active
HUVEC [3]
  Activity: Active
HUVEC [4]
  Activity: Active
HUVEC [5]
  Activity: Active

## CC(C)(C)c1ccc2c(c1)NC(CO)CO2 (stereo unspecified)
A549 [11]
  Activity: 72.6%
HUVEC [2]
  Activity: Active
HUVEC [3]
  Activity: Active
HUVEC [4]
  Activity: Active
HUVEC [5]
  Activity: Active
A549 [15]
  Activity: 77.8%
A549 [16]
  Activity: 59.5%
